Active and inactive are the calls of the source. No cut-off for these calls is given here.
Experiments:
Mus musculus [1] = experiment: Anti-obesity activity in 6 hrs fasted C57BL/6 mouse supplemented with normal chow diet assessed as effect on insulin sensitivity at 20 mg/kg/day, ip administered for 1 week measured by insulin tolerance test; format: functional, organism-based; conditions: time 1.0 weeks
In short: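 Insulin tolerance test in normal-chow male C57BL/6 mice (8 weeks), after 7 days of ip dosing at 20 mg·kg−1·day−1. 6 h fast, then insulin 0.75 UI/kg body weight ip; blood glucose followed. Mean ± SEM, n = 5–9.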

Mus musculus [2] = experiment: Inhibition of lipogenesis in C57BL/6 mouse supplemented with normal chow diet assessed as decrease in ACC mRNA expression at 20 mg/kg/day, ip administered for 1 week measured by RT-qPCR assay; format: functional, organism-based; conditions: time 1.0 weeks
In short: (§1)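 Eight-week-old male C57BL/6 mice on normal chow were given 20 mg·kg−1·day−1 ip daily for 7 days or vehicle. Epididymal WAT was collected. Lipogenic, adipogenic and fatty-acid-oxidation transcripts were quantified by Trizol extraction and SYBR Green RT-qPCR. FAS, ACC, PPARγ and C/EBPα protein were assessed by western blot. n = 5–9; mean ± SEM.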

Mus musculus [3] = experiment: Inhibition of lipogenesis in C57BL/6 mouse supplemented with normal chow diet assessed as decrease in DGAT2 mRNA expression at 20 mg/kg/day, ip administered for 1 week measured by RT-qPCR assay; format: functional, organism-based; conditions: time 1.0 weeks; in short: as §1
Mus musculus [4] = experiment: Inhibition of lipogenesis in C57BL/6 mouse supplemented with normal chow diet assessed as effect on CPT1alpha mRNA expression at 20 mg/kg/day, ip administered for 1 week measured by RT-qPCR assay; format: functional, organism-based; conditions: time 1.0 weeks; in short: as §1
Mus musculus [5] = experiment: Inhibition of lipogenesis in C57BL/6 mouse supplemented with normal chow diet assessed as effect on ACO mRNA expression at 20 mg/kg/day, ip administered for 1 week measured by RT-qPCR assay; format: functional, organism-based; conditions: time 1.0 weeks; in short: as §1
Mus musculus [6] = experiment: Inhibition of lipogenesis in C57BL/6 mouse supplemented with normal chow diet assessed as effect on ACADVL mRNA expression at 20 mg/kg/day, ip administered for 1 week measured by RT-qPCR assay; format: functional, organism-based; conditions: time 1.0 weeks; in short: as §1
Mus musculus [7] = experiment: Inhibition of lipogenesis in C57BL/6 mouse supplemented with normal chow diet assessed as effect on MCAD mRNA expression at 20 mg/kg/day, ip administered for 1 week measured by RT-qPCR assay; format: functional, organism-based; conditions: time 1.0 weeks; in short: as §1
Mus musculus [8] = experiment: Inhibition of lipogenesis in C57BL/6 mouse supplemented with normal chow diet assessed as effect on UCP1 mRNA expression at 20 mg/kg/day, ip administered for 1 week measured by RT-qPCR assay; format: functional, organism-based; conditions: time 1.0 weeks; in short: as §1
Mus musculus [9] = experiment: Inhibition of lipogenesis in C57BL/6 mouse supplemented with normal chow diet assessed as decrease in C/EBPalpha mRNA expression at 20 mg/kg/day, ip administered for 1 week measured measured by RT-qPCR assay; format: functional, organism-based; conditions: time 1.0 weeks; in short: as §1
Adipocyte = experiment: Inhibition of lipogenesis in mouse adipocytes isolated stromal vascular cells assessed as decrease in FABP4 mRNA expression measured after 24 hrs by RT-qPCR assay; format: functional, cell-based
In short: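 Stromal vascular cells from inguinal WAT of C57BL/6 mice, grown in DMEM/F12 + 10% FBS at 37 °C, 10% CO2. At confluence, induced 48 h with 5 μg/ml insulin, 1 μM dexamethasone, 0.5 mM isobutylmethylxanthine, then 6 days in 5 μg/ml insulin; fully differentiated day 8. Mature adipocytes exposed to inhibitor 24 h. Total RNA by Trizol, SYBR Green RT-qPCR; protein by western blot.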

Mus musculus [10] = experiment: Inhibition of hepatic lipogenesis in C57BL/6 mouse supplemented with normal chow diet assessed as effect on MCAD mRNA expression at 20 mg/kg/day, ip administered for 1 week measured by RT-qPCR assay; format: functional, organism-based; conditions: time 1.0 weeks
In short: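 Normal-chow male C57BL/6 mice, 8 weeks old, were injected ip at 20 mg·kg−1·day−1 daily for 7 days or given vehicle. Liver RNA was extracted with Trizol, and fatty-acid-oxidation gene transcripts were quantified by SYBR Green RT-qPCR. n = 5–9; mean ± SEM.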

Hepatocyte [11] = experiment: Inhibition of lipogenesis in mouse primary hepatocytes assessed as decrease in FAS protein expression at 3 uM in presence of 100 nM insulin and 5 to 25 mM glucose measured after 18 hrs by western blot analysis; format: functional, cell-based
Hepatocyte [12] = experiment: Inhibition of lipogenesis in mouse primary hepatocytes assessed as increase in MCAD mRNA expression at 3 uM in presence of 100 nM insulin and 5 to 25 mM glucose measured after 18 hrs by RT-qPCR assay; format: functional, cell-based
In short: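 Primary hepatocytes isolated from C57BL/6 mice by two-step perfusion. Cells incubated 18 h with 3 μM inhibitor, with 0 or 100 nM insulin and 5 or 25 mM glucose. Transcripts quantified by SYBR Green RT-qPCR after Trizol RNA extraction; proteins by western blot of lysates. Mean ± SEM.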

Hepatocyte [13] = experiment: Inhibition of glucogenesis in mouse primary hepatocytes stimulated with 100 uM 8-Br-cAMP assessed as decrease in PEPCK mRNA expression at 3 uM in presence of cAMP measured after 8 hrs by RT-qPCR assay; format: functional, cell-based
In short: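 Primary mouse hepatocytes treated with 3 μM compound and 100 μM 8-Br-cAMP for 8 h. Trizol RNA, SYBR Green RT-qPCR of the named transcript. Mean ± SEM, three independent experiments.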

Hepatocyte [14] = experiment: Inhibition of glucogenesis in mouse primary hepatocytes stimulated with 100 uM 8-Br-cAMP assessed as decrease in FBP mRNA expression at 3 uM in combination with 2 mM metformin measured by RT-qPCR assay; format: functional, cell-based
In short: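 Primary mouse hepatocytes given 3 μM compound with 2 mM metformin in the presence of 100 μM 8-Br-cAMP. Gluconeogenic gene mRNA measured by SYBR Green RT-qPCR. Mean ± SEM, three independent experiments.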

HepG2 = experiment: Inhibition of glucogenesis in human HepG2 cells stimulated with 8-Br-cAMP at 3 uM assessed as effect on increased CRE luciferase activity; format: functional, cell-based
In short: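 HepG2 cells treated with 3 μM compound; CRE reporter activity measured. Mean ± SEM, three independent experiments.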

[15] = target: CREB-binding protein/Histone acetyltransferase p300 (Homo sapiens) (UniProt Q09472+Q92793); experiment: Inhibition of CBP/p300 in mouse primary hepatocytes stimulated with 100 uM 8-Br-cAMP assessed as decrease in FOXO1 abundance in nucleus at 3 uM; format: cell-based; conditions: Primary hepatocyte
CREB-binding protein/Histone acetyltransferase p300 (Homo sapiens), sequence (Q09472 whole entry, looked up): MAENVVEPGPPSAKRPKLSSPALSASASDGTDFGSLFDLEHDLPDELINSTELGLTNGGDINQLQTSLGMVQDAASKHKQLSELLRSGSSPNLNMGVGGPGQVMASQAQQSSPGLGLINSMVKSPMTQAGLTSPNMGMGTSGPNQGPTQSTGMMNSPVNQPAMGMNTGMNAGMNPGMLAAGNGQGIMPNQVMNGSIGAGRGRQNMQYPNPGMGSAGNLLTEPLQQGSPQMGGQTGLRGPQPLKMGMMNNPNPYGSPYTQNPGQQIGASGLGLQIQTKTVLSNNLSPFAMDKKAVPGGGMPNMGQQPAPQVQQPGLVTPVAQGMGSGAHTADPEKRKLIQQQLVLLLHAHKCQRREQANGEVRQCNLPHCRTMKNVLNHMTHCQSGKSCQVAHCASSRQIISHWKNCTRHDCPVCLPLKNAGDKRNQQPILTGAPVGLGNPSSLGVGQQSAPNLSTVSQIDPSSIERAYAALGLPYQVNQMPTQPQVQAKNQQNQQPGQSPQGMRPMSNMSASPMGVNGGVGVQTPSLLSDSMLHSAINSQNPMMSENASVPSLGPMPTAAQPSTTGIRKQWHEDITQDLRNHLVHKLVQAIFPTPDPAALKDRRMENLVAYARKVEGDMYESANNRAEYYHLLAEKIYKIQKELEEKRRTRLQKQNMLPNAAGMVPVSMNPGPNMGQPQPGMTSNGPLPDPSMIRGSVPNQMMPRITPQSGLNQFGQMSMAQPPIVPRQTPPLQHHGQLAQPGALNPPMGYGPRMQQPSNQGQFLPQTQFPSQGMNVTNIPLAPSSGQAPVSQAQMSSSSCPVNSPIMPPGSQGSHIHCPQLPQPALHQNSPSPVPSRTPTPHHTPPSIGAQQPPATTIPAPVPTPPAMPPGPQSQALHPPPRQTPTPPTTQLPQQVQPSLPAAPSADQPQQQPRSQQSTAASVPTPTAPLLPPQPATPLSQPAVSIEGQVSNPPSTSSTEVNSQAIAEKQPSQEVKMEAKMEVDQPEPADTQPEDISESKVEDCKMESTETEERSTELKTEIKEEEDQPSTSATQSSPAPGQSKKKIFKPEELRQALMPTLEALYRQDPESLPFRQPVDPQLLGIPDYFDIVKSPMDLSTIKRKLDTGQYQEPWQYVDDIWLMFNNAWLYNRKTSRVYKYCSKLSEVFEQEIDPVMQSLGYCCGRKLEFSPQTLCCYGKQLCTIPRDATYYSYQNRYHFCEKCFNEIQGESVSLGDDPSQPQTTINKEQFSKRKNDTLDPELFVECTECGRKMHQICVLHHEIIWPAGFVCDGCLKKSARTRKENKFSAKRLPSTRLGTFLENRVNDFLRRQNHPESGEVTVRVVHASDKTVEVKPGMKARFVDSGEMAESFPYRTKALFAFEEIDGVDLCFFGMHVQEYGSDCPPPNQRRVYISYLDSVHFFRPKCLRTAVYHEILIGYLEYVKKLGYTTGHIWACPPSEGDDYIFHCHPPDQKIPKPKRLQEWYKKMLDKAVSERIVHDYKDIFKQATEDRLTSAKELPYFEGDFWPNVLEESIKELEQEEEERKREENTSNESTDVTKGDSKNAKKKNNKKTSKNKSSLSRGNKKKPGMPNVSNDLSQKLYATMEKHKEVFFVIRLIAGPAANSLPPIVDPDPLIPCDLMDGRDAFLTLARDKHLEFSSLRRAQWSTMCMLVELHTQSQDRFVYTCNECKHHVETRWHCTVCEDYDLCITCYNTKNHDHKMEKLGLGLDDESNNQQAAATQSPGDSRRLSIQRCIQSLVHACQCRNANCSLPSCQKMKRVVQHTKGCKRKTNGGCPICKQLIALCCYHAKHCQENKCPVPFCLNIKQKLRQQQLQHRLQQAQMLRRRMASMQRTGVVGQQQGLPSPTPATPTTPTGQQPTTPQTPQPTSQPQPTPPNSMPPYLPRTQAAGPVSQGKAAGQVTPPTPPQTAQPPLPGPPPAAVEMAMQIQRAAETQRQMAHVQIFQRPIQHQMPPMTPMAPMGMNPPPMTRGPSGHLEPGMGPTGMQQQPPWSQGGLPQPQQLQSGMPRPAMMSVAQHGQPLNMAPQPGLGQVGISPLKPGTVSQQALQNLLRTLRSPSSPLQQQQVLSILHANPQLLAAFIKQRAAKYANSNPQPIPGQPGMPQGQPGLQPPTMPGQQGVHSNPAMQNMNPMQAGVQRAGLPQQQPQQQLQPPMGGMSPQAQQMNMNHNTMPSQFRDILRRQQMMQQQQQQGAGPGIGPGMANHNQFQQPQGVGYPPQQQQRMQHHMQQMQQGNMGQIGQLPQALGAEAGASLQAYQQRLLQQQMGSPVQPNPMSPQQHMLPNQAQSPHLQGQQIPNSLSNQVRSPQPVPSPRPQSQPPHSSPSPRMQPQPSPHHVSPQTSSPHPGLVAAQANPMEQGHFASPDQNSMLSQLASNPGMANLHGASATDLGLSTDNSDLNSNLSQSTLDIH
CREB-binding protein/Histone acetyltransferase p300 (Homo sapiens), sequence (Q92793 whole entry, looked up): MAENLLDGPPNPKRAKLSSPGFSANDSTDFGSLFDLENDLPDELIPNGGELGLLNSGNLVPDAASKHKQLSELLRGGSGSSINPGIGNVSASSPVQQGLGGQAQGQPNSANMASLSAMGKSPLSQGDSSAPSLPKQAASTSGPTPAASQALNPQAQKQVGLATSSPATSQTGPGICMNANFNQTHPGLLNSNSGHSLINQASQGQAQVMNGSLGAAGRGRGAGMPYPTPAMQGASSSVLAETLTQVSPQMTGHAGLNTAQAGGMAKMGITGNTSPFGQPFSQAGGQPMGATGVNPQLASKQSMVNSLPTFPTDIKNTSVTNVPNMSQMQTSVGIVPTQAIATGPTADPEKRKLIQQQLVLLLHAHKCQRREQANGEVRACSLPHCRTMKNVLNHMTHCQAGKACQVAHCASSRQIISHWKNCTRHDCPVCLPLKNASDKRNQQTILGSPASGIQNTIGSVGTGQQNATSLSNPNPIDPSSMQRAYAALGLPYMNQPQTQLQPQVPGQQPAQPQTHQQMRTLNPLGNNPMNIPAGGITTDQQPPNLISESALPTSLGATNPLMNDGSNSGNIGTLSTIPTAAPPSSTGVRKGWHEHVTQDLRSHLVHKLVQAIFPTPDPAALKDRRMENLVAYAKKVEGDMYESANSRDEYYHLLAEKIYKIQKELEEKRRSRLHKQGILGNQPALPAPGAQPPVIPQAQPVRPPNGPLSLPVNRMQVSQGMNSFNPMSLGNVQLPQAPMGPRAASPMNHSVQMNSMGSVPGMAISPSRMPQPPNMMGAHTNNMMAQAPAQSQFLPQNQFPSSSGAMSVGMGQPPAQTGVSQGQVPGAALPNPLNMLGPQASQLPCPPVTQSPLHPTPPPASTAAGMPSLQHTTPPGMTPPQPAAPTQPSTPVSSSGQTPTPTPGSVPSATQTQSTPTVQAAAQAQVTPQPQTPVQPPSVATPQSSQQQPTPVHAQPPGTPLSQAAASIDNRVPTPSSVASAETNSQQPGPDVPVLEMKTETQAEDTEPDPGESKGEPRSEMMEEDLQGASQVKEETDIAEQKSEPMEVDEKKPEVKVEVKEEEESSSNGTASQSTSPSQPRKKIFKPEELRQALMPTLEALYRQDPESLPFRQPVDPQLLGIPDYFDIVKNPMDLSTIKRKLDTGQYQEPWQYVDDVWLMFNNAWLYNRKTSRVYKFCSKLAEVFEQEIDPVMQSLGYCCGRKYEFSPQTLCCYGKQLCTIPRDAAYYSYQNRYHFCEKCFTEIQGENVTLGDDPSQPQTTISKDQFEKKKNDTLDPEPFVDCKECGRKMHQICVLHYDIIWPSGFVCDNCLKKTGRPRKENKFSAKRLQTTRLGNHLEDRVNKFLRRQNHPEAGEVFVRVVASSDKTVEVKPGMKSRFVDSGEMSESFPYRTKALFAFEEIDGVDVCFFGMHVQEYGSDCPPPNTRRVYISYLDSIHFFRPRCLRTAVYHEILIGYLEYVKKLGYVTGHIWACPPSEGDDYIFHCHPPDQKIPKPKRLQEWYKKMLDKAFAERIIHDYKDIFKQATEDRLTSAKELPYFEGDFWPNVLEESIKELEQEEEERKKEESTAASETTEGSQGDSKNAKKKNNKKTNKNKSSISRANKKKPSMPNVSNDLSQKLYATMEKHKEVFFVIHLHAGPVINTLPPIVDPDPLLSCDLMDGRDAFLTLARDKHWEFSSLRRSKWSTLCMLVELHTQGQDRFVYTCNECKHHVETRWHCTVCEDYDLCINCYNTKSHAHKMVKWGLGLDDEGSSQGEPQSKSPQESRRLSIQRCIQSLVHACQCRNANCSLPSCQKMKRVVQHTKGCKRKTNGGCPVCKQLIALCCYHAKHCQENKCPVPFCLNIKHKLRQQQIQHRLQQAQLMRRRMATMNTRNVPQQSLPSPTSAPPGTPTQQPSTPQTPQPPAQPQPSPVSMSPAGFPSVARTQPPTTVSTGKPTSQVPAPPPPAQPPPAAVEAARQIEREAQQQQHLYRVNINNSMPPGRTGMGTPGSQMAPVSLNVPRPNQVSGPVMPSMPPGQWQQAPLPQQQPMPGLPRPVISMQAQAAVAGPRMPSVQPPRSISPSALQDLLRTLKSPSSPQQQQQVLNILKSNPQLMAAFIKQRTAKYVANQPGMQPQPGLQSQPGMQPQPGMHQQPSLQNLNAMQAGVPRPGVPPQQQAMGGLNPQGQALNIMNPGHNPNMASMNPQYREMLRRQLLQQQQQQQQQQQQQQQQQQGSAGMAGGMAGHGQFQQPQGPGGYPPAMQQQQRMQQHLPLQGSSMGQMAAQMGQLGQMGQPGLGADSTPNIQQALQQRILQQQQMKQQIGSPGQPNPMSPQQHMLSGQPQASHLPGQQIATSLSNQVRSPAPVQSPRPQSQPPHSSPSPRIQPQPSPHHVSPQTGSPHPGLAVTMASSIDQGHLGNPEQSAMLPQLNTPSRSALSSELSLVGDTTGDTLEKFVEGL
In short: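 Primary mouse hepatocytes treated with 3 μM compound and 100 μM 8-Br-cAMP. Nuclear and cytoplasmic fractions separated with a commercial kit; FOXO1 detected by western blot.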

Hepatocyte [16] = experiment: Inhibition of glucogenesis in mouse primary hepatocytes stimulated with 100 uM 8-Br-cAMP assessed as decrease in G6Pc mRNA expression at 3 uM measured after 8 hrs by RT-qPCR assay
Hepatocyte [17] = experiment: Inhibition of glucogenesis in mouse primary hepatocytes stimulated with 100 uM 8-Br-cAMP assessed as decrease in PEPCK protein expression at 3 uM in presence of cAMP measured after 16 hrs by western blot

Question: Which results are given for `CNC(=O)Nc1ccc2c(c1)CCS21OC(=O)N(CC(=O)N(Cc2ccc(F)cc2)[C@@H](C)C(F)(F)F)C1=O` (some centres undefined)?
Answer: Activity (Mus musculus [1]): inactive; inhibition (Mus musculus [2]): Active; inhibition (Mus musculus [3]): Active; inhibition (Mus musculus [4]): inactive; inhibition (Mus musculus [5]): inactive; inhibition (Mus musculus [6]): inactive; inhibition (Mus musculus [7]): inactive; inhibition (Mus musculus [8]): inactive; inhibition (Mus musculus [9]): Active; inhibition (Adipocyte): Active; inhibition (Mus musculus [10]): inactive; inhibition (Hepatocyte [11]): Active; inhibition (Hepatocyte [12]): Active; inhibition (Hepatocyte [13]): Active; inhibition (Hepatocyte [14]): Active; inhibition (HepG2): inactive; inhibition [15]: Active; inhibition (Hepatocyte [16]): Active; inhibition (Hepatocyte [17]): Active

— ChEMBL document CHEMBL5674890, “Selective inhibition of CBP/p300 HAT by A-485 results in suppression of lipogenesis and hepatic gluconeogenesis” (Cell Death Dis, 2020)
